# Screening results from PubChem BioAssay.
# SIRT5 inh: inhibitors of human sirtuin-5 desuccinylase; Q9NXA8; Purified SirT5, succinyl-peptide AMC, trypsin-coupled fluorescence; inhibition, % at 15 µM; AID 652115; 330,000 compounds, 1.1% hits; in the data active = inhibition above about 15%; inconclusive = no clear call, values can overlap the other calls
# Target sequence (Q9NXA8 whole entry, looked up): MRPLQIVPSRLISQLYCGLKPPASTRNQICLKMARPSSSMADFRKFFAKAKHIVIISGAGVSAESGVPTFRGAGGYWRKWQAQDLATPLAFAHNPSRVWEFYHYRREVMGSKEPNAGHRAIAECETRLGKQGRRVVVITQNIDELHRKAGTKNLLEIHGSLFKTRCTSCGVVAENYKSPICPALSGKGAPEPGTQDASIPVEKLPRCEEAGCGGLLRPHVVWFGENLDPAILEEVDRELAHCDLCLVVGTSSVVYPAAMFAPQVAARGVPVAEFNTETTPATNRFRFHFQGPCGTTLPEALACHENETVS
# CaV13 ICDI inh: Disruptors of the CACNA1D IQ motif to Ca2+-dependent inactivation inhibitor domain association, primary screening, Förster resonance energy transfer in intact living …; HEK cells, CFP/YFP FRET ICDI-IQ, plate reader, 10 min; percent FRET-ratio fall versus neutral wells; inhibition, % at 12.3 µM; 340,000 compounds, 0.098% hits; AID 743397;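 active = mean replicate inhibition of at least 30% and at least 1% of replicates passing that level; inconclusive = only one of the two criteria is met; inactive = neither criterion is met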;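 also: 0% = median of the neutral control wells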
# S100A4 MyoIIA: inhibitors of human S100A4 binding to myosin IIA peptide; P26447; S100A4/TAMRA-MyoIIA peptide fluorescence polarization; inhibition, % at 10.7 µM; 360,000 compounds, 0.14% hits;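 active = mean inhibition of at least 70% across replicates, with every replicate also reaching that level; inconclusive = mean inhibition reaches 70% but some replicates fall short; inactive = mean inhibition below 70%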
# Target sequence (P26447 whole entry, looked up): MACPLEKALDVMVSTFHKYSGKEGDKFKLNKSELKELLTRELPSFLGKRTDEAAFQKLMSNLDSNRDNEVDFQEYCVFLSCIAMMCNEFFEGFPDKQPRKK
#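 Assay system: human S100A4 monomer with TAMRA-labelled myosin IIA peptide / Buffer or medium: Calcium-containing HEPES buffer, pH 7.2 / Reagent: TAMRA-labelled myosin IIA heavy-chain peptide probe, 5 nM / Compound: one dose per compound / Timing: polarization read 5 min after assay mix addition, stable 5–60 min / Benchmarks: neutral control DMSO, positive control TFP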
# DENV2 CPE: inhibitors of DENV2 cytopathic effect. 350,000 compounds, 1.7% hits. DENV2-infected cells, cytopathic effect rescue, plate reader. AID 651640. CPE inhibition, % at 9.99 µM; in the data active = CPE inhibition above about 20%, passing the limit was not always enough; inconclusive = no clear call, values can overlap the other calls; tested in BHK-21 cells;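 also: 0% = median of neutral control wells and 100% = median of positive control wells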
# MLL AF4-AF9 inh: MLL-AF4/AF9 protein interaction inhibition. AlphaScreen, biotin-AF4 peptide binding to FLAG-AF9. inhibition, % at 10 µM. 350,000 compounds, 0.47% hits;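 active = every replicate reaching a set inhibition limit, whatever the replicate mean, cut at about 25% in these data; inconclusive = mean inhibition reaches that limit but some replicates miss it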;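 also: 0% = plate neutral control median and 100% = total signal loss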
# * = called active by the depositor; u = inconclusive; x = no result shown; ! = a repeat was not active. Most compounds without a hit are left out; they make up all but 2.7% or so of the library.
SMILES,SIRT5 inh,CaV13 ICDI inh,S100A4 MyoIIA,DENV2 CPE,MLL AF4-AF9 inh
O=C(c1ccc(N2C(=O)CCC2=O)cc1)N1CCCSC1=Nc1ccccc1,x,-11,84*,15,-3
COC(=O)c1cc(=O)n(CCc2ccc(OC)cc2)c(=Nc2ccc(F)c(Cl)c2)s1,-3,-7,0,5,-10
CCN(CC)N=Nc1ccc(S(N)(=O)=O)cc1,18*,-4,-7,x,0
CC1(C)COC(/C=C/c2cccc([N+](=O)[O-])c2)=N1,1,15,3,4,0
CCOC(=O)N(C)C[C@H]1OCc2ccccc2-c2ccccc2C(=O)N([C@H](C)CO)C[C@@H]1C,21*,x,-7,-3,4
COC(=O)[C@H](Cc1c[nH]c2ccccc12)NC(=O)NCc1ccc(OC)c(OC)c1,30*,-2,3,-6,0
C=CC[C@@H](CC(=O)OC(C)(C)C)C(=O)OC[C@@H]1CCCN1C(=O)[C@@H](CC=C)CC(=O)N[C@@H](CO)Cc1ccccc1,25*,-5,11,-8,-2
CCCC(=O)Nc1ccc2c(c1)C(=O)N(C)[C@@H]1CC[C@@H](CC(=O)NCc3ccccc3)O[C@@H]1CO2,-1,x,6,u,0
CC(C)NC(=O)N(C)C[C@@H]1OCCCC[C@@H](C)Oc2ccc(NS(=O)(=O)c3cccs3)cc2C(=O)N([C@H](C)CO)C[C@@H]1C,-3,x,18,55*,0
COc1ccc(S(=O)(=O)Nc2ccc3c(c2)C(=O)N([C@H](C)CO)C[C@@H](C)[C@@H](CN(C)Cc2ccc(C(=O)O)cc2)OCCCC[C@@H](C)O3)cc1,0,x,-2,-8,-8
N#C[C@H]1[C@@H](c2ccc(C#Cc3ccccc3F)cc2)[C@H](CO)N1C(=O)C1CCC1,2,x,-5,12,-4
O=C(Nc1ccnn1C1CCN(C2CCCC2)CC1)c1ccccc1Cl,27*,-2,-1,4,-2
COCCN=c1scc(-c2cccs2)n1/N=C/c1ccc(O)c(O)c1O,2,-7,0,-11,53*
C[C@H](CO)N1C[C@H](C)[C@@H](CN(C)C(=O)C2CCOCC2)Oc2ncc(-c3ccccc3)cc2C1=O,21*,x,3,4,-1
Cc1noc(C)c1S(=O)(=O)Nc1ccc2c(c1)C(=O)N([C@H](C)CO)C[C@H](C)[C@@H](CN(C)Cc1ccc3c(c1)OCO3)O2,4,x,1,9,0
N#C[C@H]1[C@@H](c2ccccc2-c2cccc(F)c2)[C@@H](CO)N1C(=O)Cc1cccnc1,4,x,14,-5,0
COC(=O)C(Cc1csc2ccc(Cl)cc12)NC(=O)c1ccc(Cl)cc1 (configuration not stated),-7,-5,0,96*,-4
COC(=O)c1cc(=O)n(Cc2ccc3c(c2)OCO3)c(=Nc2ccc(F)c(Cl)c2)s1,-2,38*,3,-4,6
O=C(C[C@@H]1C=C[C@@H](NS(=O)(=O)c2ccccc2)[C@H](CO)O1)NCc1ccc(Cl)c(Cl)c1,-2,x,0,-2,-1
CC(C)CC#Cc1ccc2c(c1)O[C@@H](CN(C)Cc1ccc(F)cc1)[C@H](C)CN([C@H](C)CO)S2(=O)=O,4,x,-2,-9,4
CC(=O)N(C)C[C@@H]1Oc2cc(Br)ccc2S(=O)(=O)N([C@H](C)CO)C[C@@H]1C,-2,-5,1,36*!,0
C/C=C/c1cnc2c(c1)C(=O)N([C@H](C)CO)C[C@@H](C)[C@H](CN(C)C(=O)NCCC)O2,-2,x,17,16,-1
Cc1cc(Br)ccc1NC(=O)CN(C)C(=O)COc1cccc2c1OC(C)(C)C2,-2,-6,3,91*,14
O=C(CN1CCOCC1)N/N=C/c1ccc(-c2ccc(C(=O)O)cc2)o1,17*,-1,-1,0,3
C[C@@H]1CCCCO[C@H](CN(C)Cc2ccccc2)[C@@H](C)CN([C@@H](C)CO)C(=O)c2cc(NC(=O)Nc3ccc4c(c3)OCO4)ccc2O1,-1,x,-22,14,37*
SMILES,SIRT5 inh,CaV13 ICDI inh,S100A4 MyoIIA,DENV2 CPE,MLL AF4-AF9 inh
CC1(C)C[C@H]2C3=CCC4[C@@]5(C)CC[C@H](O)[C@](C)(CO)C5CC[C@@]4(C)[C@]3(C)C[C@H]3O[C@@H]1[C@H](O)[C@]32CO (some centres not stated),2,-6,-1,41*,-1
CCNS(=O)(=O)c1ccc(CCC(=O)N2CCN(C(=O)OCC)CC2)cc1,15*,-7,4,7,1
CC1=CC(=O)C=CC1=Nc1ccc(N(C)C)cc1,-2,-9,27,u,91*
CCC(=O)N(C)C[C@@H]1Oc2cc(C#CC3CC3)ccc2S(=O)(=O)N([C@H](C)CO)C[C@@H]1C,-1,x,-11,-4,-9
CCNC(=O)C[C@H]1CC[C@H]2[C@@H](COC[C@@H](O)CN2C(=O)Nc2ccc(C(F)(F)F)cc2)O1,64*,x,13,-2,-1
COc1cccc(-c2ccc3c(c2)[C@H]2[C@H](CCN2C(=O)c2ccccn2)[C@@H](CO)N3)c1,4,x,24,-3,5
COc1ccc(-c2cnc3c(c2)C(=O)N([C@H](C)CO)C[C@@H](C)[C@H](CN(C)C(=O)CN(C)C)O3)cc1,0,x,10,-9,-2
Cc1cccc(C)c1OCC(=O)NNC(=O)CCCn1c(=O)oc2ccccc21,2,-5,20,45*,-2
NC(c1csc(Nc2ccc(C(=O)NCCCO)cn2)n1)C1CCCCC1 (configuration not stated),x,-5,-1,2,1
